The record followed here is ChEMBL document CHEMBL1157023, “Synthesis and antimicrobial activities of some new thiazole and pyrazole derivatives based on 4,5,6,7-tetrahydrobenzothiophene moiety” (2010).

Structures are written as SMILES.

What all share (type): functional
In one test the test system is Botrytis fabae. Description: Antifungal activity against Botrytis fabae at 2 mg/ml after 7 days by agar diffusion assay. The settings on record: 168 h, read-out: DIZ. Put shortly: (§1)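 Fungus grown on potato dextrose agar with test compound in DMSO, DMSO-only control plate for each organism. Plates incubated seven days in three replicate plates per compound. Activity read as inhibition zone diameter.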
Background: In agar diffusion tests the substance spreads into inoculated agar from a disc or well.

Another test has as its system Klebsiella pneumoniae. Description: Antimicrobial activity against Klebsiella pneumoniae at 2 mg/ml after 24 hrs by agar diffusion assay. The conditions noted are these: read-out: DIZ. Put shortly:
(§2)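 Bacterial strain grown on nutrient agar with test compound in DMSO, DMSO-only control plate for each organism, ampicillin 2 mg/ml as reference. Plates incubated 24 h in three replicate plates per compound. Activity read as inhibition zone diameter.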

The test system of a further test is Bacillus thuringiensis. Description: Antibacterial activity against Bacillus thuringiensis at 2 mg/ml after 24 hrs by agar diffusion assay. The settings on record: read-out: DIZ. The method in brief:
as §2

The test system of a further test is Fusarium oxysporum. Description: Antifungal activity against Fusarium oxysporum at 2 mg/ml after 7 days by agar diffusion assay. The settings on record: 168 h, read-out: DIZ. The method in brief:
as §1

In the case of `N#Cc1nnc2c(C(=O)Nc3sc4c(c3C(N)=O)CCCC4)c(Nc3ccccc3)nn2c1N`, the results for the zone of inhibition at 2000 µg/mL in the test on Botrytis fabae, in the test on Klebsiella pneumoniae and in the test on Bacillus thuringiensis were 16 mm, 18 mm and 16 mm, respectively.

Consider `Cc1cc(C)n2nc(Nc3ccccc3)c(C(=O)Nc3sc4c(c3C(N)=O)CCCC4)c2n1`, for which the zone of inhibition at 2000 µg/mL in the test with Fusarium oxysporum was found to be 13 mm; in the test with Botrytis fabae, 15 mm; with Klebsiella pneumoniae it was 17 mm; with Bacillus thuringiensis, 15 mm.

As for `Cc1cc(C)c2c(n1)nn1c(N)c(C(=O)Nc3sc4c(c3C(N)=O)CCCC4)nnc21`, the zone of inhibition at 2000 µg/mL in the test with Fusarium oxysporum stood at 13 mm; in the test on Botrytis fabae it was 13 mm; in the test with Klebsiella pneumoniae, 18 mm; with Bacillus thuringiensis, 16 mm.

As for `N#C/C(C(=O)Nc1sc2c(c1C(N)=O)CCCC2)=C1\SC(=O)CN1c1ccccc1`, the zone of inhibition at 2000 µg/mL turned out to be 16 mm in the test on Fusarium oxysporum, 12 mm in the test on Botrytis fabae, 19 mm with Klebsiella pneumoniae and 21 mm with Bacillus thuringiensis.

On to `NC(=O)c1c(NC(=O)c2c(Nc3ccccc3)nn3c4c(cnc23)CCc2ccccc2-4)sc2c1CCCC2`, for which the zone of inhibition at 2000 µg/mL in the test on Fusarium oxysporum turned out to be 17 mm; in the test on Klebsiella pneumoniae it was 17 mm; with Bacillus thuringiensis it was 15 mm.

Consider `CC1(C)S[C@@H]2[C@H](NC(=O)[C@H](N)c3ccccc3)C(=O)N2[C@H]1C(=O)O` [AMPICILLIN], for which the zone of inhibition at 2000 µg/mL turned out to be 17 mm in the test with Fusarium oxysporum, 15 mm in the test with Botrytis fabae, 20 mm in the test with Klebsiella pneumoniae and 17 mm in the test with Bacillus thuringiensis.

For `COc1ccc(/C=c2\c(=O)s/c(=C(\C#N)C(=O)Nc3sc4c(c3C(N)=O)CCCC4)n2-c2ccccc2)cc1`, the zone of inhibition at 2000 µg/mL came out at 15 mm in the test on Fusarium oxysporum, 13 mm with Botrytis fabae, 23 mm with Klebsiella pneumoniae and 20 mm in the test on Bacillus thuringiensis.

Take `Cc1ccc(C)n1-c1[nH]nc(Nc2ccccc2)c1C(=O)Nc1sc2c(c1C(N)=O)CCCC2`: the zone of inhibition at 2000 µg/mL was 14 mm in the test on Fusarium oxysporum, 18 mm with Botrytis fabae, 22 mm in the test with Klebsiella pneumoniae and 18 mm in the test on Bacillus thuringiensis.

On to `CC(=O)c1nnc2c(C(=O)Nc3sc4c(c3C(N)=O)CCCC4)c(Nc3ccccc3)nn2c1C`, for which the zone of inhibition at 2000 µg/mL was 18 mm in the test on Botrytis fabae and 12 mm with Klebsiella pneumoniae.

Consider `NC(=O)c1c(NC(=O)c2cn[nH]c2N)sc2c1CCCC2`, for which the zone of inhibition at 2000 µg/mL in the test with Fusarium oxysporum worked out at 12 mm; in the test on Botrytis fabae it was 16 mm; with Klebsiella pneumoniae it was 20 mm; with Bacillus thuringiensis, 17 mm.

On to `NC(=O)c1c(NC(=O)c2c(Nc3ccccc3)n[nH]c2N)sc2c1CCCC2`, for which the zone of inhibition at 2000 µg/mL in the test with Fusarium oxysporum was found to be 14 mm; in the test with Klebsiella pneumoniae, 22 mm; with Bacillus thuringiensis, 24 mm.

Turning to `Cc1nn(-c2ccccc2)c2c1cnc1c(C(=O)Nc3sc4c(c3C(N)=O)CCCC4)c(Nc3ccccc3)nn12`, the zone of inhibition at 2000 µg/mL in the test on Fusarium oxysporum was 14 mm; in the test on Botrytis fabae, 16 mm; with Klebsiella pneumoniae it was 18 mm; in the test on Bacillus thuringiensis, 16 mm.

For the compound `NC(=O)c1c(NC(=O)c2c(Nc3ccccc3)nn3c(-c4ccccc4)ccnc23)sc2c1CCCC2`, the zone of inhibition at 2000 µg/mL with Fusarium oxysporum amounted to 19 mm; in the test with Botrytis fabae, 15 mm; in the test with Klebsiella pneumoniae, 19 mm; with Bacillus thuringiensis, 15 mm.

`Cc1ccc(N/N=C2/C(=O)S/C(=C(\C#N)C(=O)Nc3sc4c(c3C(N)=O)CCCC4)N2c2ccccc2)cc1`: the zone of inhibition at 2000 µg/mL in the test with Fusarium oxysporum was found to be 16 mm; in the test on Botrytis fabae, 18 mm; in the test on Klebsiella pneumoniae, 19 mm; in the test on Bacillus thuringiensis it was 22 mm.
